Assay outcomes from PubChem BioAssay.
Rows were chosen to be rich in hits. Some 3.1% of all compounds tested hit in one or more screens of this group.
MPTP inh: permeability transition pore inhibition | isolated mouse mitochondria, Ca2+ swelling absorbance, 30 min | inhibition, % at 10 µM | 360,000 compounds, 1.4% hits | AID 602449;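 active = inhibition of 50% or more, scaled per plate between neutral and stimulator controls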
ADAM17 inh: inhibits human ADAM17. inhibition, % at 6.95 µM. 370,000 compounds, 0.83% hits. recombinant ADAM17, EDANS/DABCYL FRET peptide cleavage. P78536;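 active = inhibition above the mean of compounds lying between control limits plus 3 SD, set per campaign, cut at about 8.5% in these data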
aDG glyco up: increases alpha dystroglycan glycosylation; 360,000 compounds, 0.22% hits; Pro5-aDG cells, alpha-DG glycosylation AlphaScreen (IIH6); 0% Pro5, 100% B10-LARGE cell signal; activation, % at 10 µM;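 active = activation of at least 8% versus controls, or a plate z-score of at least 8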;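 also: Pro5 are CHO cells carrying HIG-tagged alpha-DG that lacks glycosylation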
V-ATPase pHluor: alters yeast V-ATPase proton transport | S. cerevisiae, pHLuorin cytosolic pH fluorescence | response, % at 10 µM | 350,000 compounds, 0.37% hits | AID 504577; in the data active = response mostly above about 7.3%, no sharp cut-off; inactive = mostly below about 5.4%; also: actives read high
ADAM10 inh: inhibitors of human ADAM10; O14672; 370,000 compounds, 0.62% hits; inhibition, % at 7 µM; recombinant ADAM10, EDANS/DABCYL FRET peptide cleavage, 3 h; AID 720582;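 active = inhibition above a per-campaign cutoff equal to the mean of compounds falling between control-based bounds plus 3 SD, cut at about 20% in these data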
Target sequence (O14672 214-748 limits assumed): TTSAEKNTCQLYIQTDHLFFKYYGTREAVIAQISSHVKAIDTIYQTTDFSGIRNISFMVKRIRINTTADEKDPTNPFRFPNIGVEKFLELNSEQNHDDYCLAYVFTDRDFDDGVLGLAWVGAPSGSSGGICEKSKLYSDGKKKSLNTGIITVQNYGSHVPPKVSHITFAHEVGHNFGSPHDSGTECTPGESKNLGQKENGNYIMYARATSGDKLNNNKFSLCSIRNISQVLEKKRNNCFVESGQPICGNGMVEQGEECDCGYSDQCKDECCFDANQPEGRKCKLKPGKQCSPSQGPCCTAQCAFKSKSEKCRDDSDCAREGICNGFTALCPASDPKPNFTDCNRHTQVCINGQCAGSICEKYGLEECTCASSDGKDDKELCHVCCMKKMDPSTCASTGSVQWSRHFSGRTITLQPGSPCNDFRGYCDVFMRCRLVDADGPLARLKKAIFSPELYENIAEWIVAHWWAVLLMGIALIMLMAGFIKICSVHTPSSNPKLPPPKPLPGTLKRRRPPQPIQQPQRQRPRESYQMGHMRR
Hep lipid drop: modulators of hepatic lipid droplet formation | AML12 mouse hepatocytes, oleate lipid droplets, BODIPY imaging | inhibition, % at 6.5 µM | 240,000 compounds, 0.4% hits;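 active = lipid droplet intensity inhibited by at least 50%, with more than 500 cells counted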
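Assay system: AML12 mouse liver cells | Compound dosing: One dose, 6.5 µM compound | Read-out basis: Droplet intensity reduction, % inhibition | Measured by: Fluorescence imaging, 20x objective, two fields per well | Schedule: Overnight treatment with compound plus oleate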
ADAM10 confirm: confirmation of inhibitors of human ADAM10 | ADAM10 QFRET peptide cleavage, EDANS fluorescence | shares compounds with ADAM10 inh | inhibition, % at 6.95 µM | 2,100 compounds, 1% hits;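 active = inhibition above about 20% chosen separately for each screening run, limit read from the data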
ADAM17 ctr: inhibits human ADAM17 in ADAM10 exosite counter-screen; shares compounds with ADAM10 inh; ADAM17 QFRET peptide cleavage, EDANS fluorescence; inhibition, % at 6.95 µM; 2,100 compounds, 0.5% hits; AID 743214;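 active = mean triplicate inhibition above the solvent-only control wells' mean plus 3 SD, cut at about 12% in these data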
ADAM10 counter: ADAM10 inhibition, counter-screen for ADAM17 exosite hits | shares compounds with ADAM17 inh | inhibition, % at 6.95 µM | recombinant ADAM10, EDANS/DABCYL FRET peptide cleavage, 3 h | 2,900 compounds, 47% hits;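 active = mean inhibition over the triplicate runs exceeds the activity threshold set in the earlier primary screen, cut at about 20% in these data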
ADAM17 confirm: confirmation of inhibitors of human ADAM17; recombinant ADAM17, EDANS/DABCYL QFRET peptide cleavage; 2,900 compounds, 65% hits; shares compounds with ADAM17 inh; inhibition, % at 6.95 µM;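 active = mean inhibition across replicates above the hit cutoff set in the primary screen, cut at about 8.5% in these data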
Each line names hits and unclear results; the compound was inactive in the other large screens (follow-up assays come after a bar, where shown); ! = not confirmed by another sample.

COc1cc(/C=N/O)cc(Br)c1OCc1ccc(Cl)cc1	ADAM17 inh 8.9, ADAM10 inh 21.4 (no result: Hep lipid drop) | ADAM10 confirm inactive | ADAM17 ctr inactive | ADAM10 counter 21.0 | ADAM17 confirm 10.7
COc1cccc(-n2c(-c3ccc4[nH]c(C)c(C)c4c3)n[nH]c2=S)c1	ADAM17 inh 14, ADAM10 inh 29 | ADAM10 confirm inactive | ADAM17 ctr inactive | ADAM10 counter inactive | ADAM17 confirm inactive
Cc1ccc(S(=O)(=O)n2ccc3c(OCCOCCSCC(NC(=O)OC(C)(C)C)C(=O)O)cccc32)cc1 (stereo unspecified)	none (no result: Hep lipid drop)
COc1ccc(-c2csc3ncnc(Oc4cccc5ccc(C)nc45)c23)cc1	ADAM17 inh 8.9, ADAM10 inh 21 | ADAM10 confirm inactive | ADAM17 ctr inactive | ADAM10 counter inactive | ADAM17 confirm inactive
Cc1ccc(S(=O)(=O)N(C)C[C@H]2Oc3cc(Br)ccc3S(=O)(=O)N([C@H](C)CO)C[C@H]2C)cc1	ADAM17 inh 17, ADAM10 inh 31 (no result: Hep lipid drop) | ADAM10 confirm inactive | ADAM17 ctr inactive | ADAM10 counter inactive | ADAM17 confirm inactive
COc1ccccc1-n1c(SCC(=O)Nc2ccc(Br)cc2)nc(O)cc1=O	ADAM17 inh 8.7, ADAM10 inh 27.7 | ADAM10 confirm inactive | ADAM17 ctr inactive | ADAM10 counter inactive | ADAM17 confirm inactive
O=C(Nc1ccccc1)OCc1cc(-c2ccccc2Cl)on1	ADAM17 inh 9.0, ADAM10 inh 27 (no result: Hep lipid drop) | ADAM10 confirm inactive | ADAM17 ctr inactive | ADAM10 counter 36 | ADAM17 confirm 17
CCOc1ccc(CNC(=O)CCS(=O)(=O)Cc2ccccc2C)cc1OC	none
N#Cc1c(Cl)nc(N/N=C/c2ccccc2)c(Cl)c1Cl	ADAM17 inh 9.1, ADAM10 inh 23 | ADAM10 confirm 31 | ADAM17 ctr 15 | ADAM10 counter inactive | ADAM17 confirm inactive
OC(c1ccccc1)c1nc(-c2csc3ccccc23)cs1 (stereo unspecified)	ADAM17 inh 16, ADAM10 inh 33 (no result: V-ATPase pHluor, Hep lipid drop) | ADAM10 confirm inactive | ADAM17 ctr inactive | ADAM10 counter 30 | ADAM17 confirm 16
CC(C)(C)S(=O)N1Cc2cc(C(=O)NCc3ccc4c(c3)OCO4)nc(-c3cccc(-c4ccccc4)c3)c2[C@@H]1CCO (stereo partly specified)	ADAM17 inh 9.2, ADAM10 inh 26 (no result: V-ATPase pHluor, Hep lipid drop) | ADAM10 confirm inactive | ADAM17 ctr inactive | ADAM10 counter inactive | ADAM17 confirm 9.3
CCOc1ccc(N(CC(=O)Nc2c(C)n(C)n(-c3ccccc3)c2=O)S(=O)(=O)c2ccc(C(C)(C)C)cc2)cc1	none (no result: MPTP inh, aDG glyco up, V-ATPase pHluor, Hep lipid drop)
CSc1ccc(C2c3[nH]c4ccccc4c3CCN2C(=O)c2cc(C)n(C)n2)cc1 (stereo unspecified)	none (no result: MPTP inh, ADAM17 inh, aDG glyco up, V-ATPase pHluor, ADAM10 inh)
COc1cc2c(cc1OC)C(=O)N1[C@H]3c4cc(Cl)ccc4OC[C@@H]3[C@H](c3ccccc3)[C@]1(C)C(=O)N2	ADAM17 inh 12, ADAM10 inh 29 (no result: Hep lipid drop) | ADAM10 confirm inactive | ADAM17 ctr inactive | ADAM10 counter 34 | ADAM17 confirm 19
O=C(c1ccc(Cl)cc1)N1CCC(O)(CSc2ccc(Cl)cc2Cl)CC1	ADAM17 inh 9.4, ADAM10 inh 27 | ADAM10 confirm inactive | ADAM17 ctr inactive | ADAM10 counter 27 | ADAM17 confirm 11
COC(=O)C1=C(C)N(Cc2cccc(C(F)(F)F)c2)C(=NCc2ccccc2C(F)(F)F)NC1c1cccc(C(F)(F)F)c1 (stereo unspecified)	none (no result: MPTP inh, aDG glyco up, V-ATPase pHluor, Hep lipid drop)
CN(CCO)c1ccc2c(c1)Oc1ccccc1CN(Cc1cn(Cc3ccc(C(F)(F)F)cc3)nn1)S2(=O)=O	none (no result: MPTP inh, aDG glyco up, V-ATPase pHluor, Hep lipid drop)
CN[C@H]1C[C@H]2c3cc(-c4ccccc4C)ccc3CCN2C[C@H]1[C@H](C)O	none (no result: MPTP inh, aDG glyco up, V-ATPase pHluor, Hep lipid drop)
COc1ccc(CNC2CCC23CCC(C)CC3)cc1 (stereo unspecified)	none (no result: MPTP inh, aDG glyco up, V-ATPase pHluor, Hep lipid drop)
COc1cc(C(O)c2nc(-c3ccc4ccccc4c3)cs2)ccc1F (stereo unspecified)	ADAM17 inh 23, ADAM10 inh 49 (no result: V-ATPase pHluor, Hep lipid drop) | ADAM10 confirm inactive | ADAM17 ctr inactive | ADAM10 counter 22 | ADAM17 confirm 15
COc1ccc(NC(=O)c2cc(-c3cc(Cl)ccc3OC)n[nH]2)c(OC)c1	ADAM17 inh 13, ADAM10 inh 29 (no result: V-ATPase pHluor, Hep lipid drop) | ADAM10 confirm inactive | ADAM17 ctr inactive | ADAM10 counter 35 | ADAM17 confirm 18
O=C1/C(=C\c2cccc([N+](=O)[O-])c2O)SC(=S)N1Cc1ccccc1	none
O=C(NCCc1c[nH]c2ccccc12)c1ccc(Sc2ccccc2Cl)c([N+](=O)[O-])c1	ADAM17 inh 9.1, ADAM10 inh 23 (no result: MPTP inh, aDG glyco up, V-ATPase pHluor, Hep lipid drop) | ADAM10 confirm inactive | ADAM17 ctr inactive | ADAM10 counter 27 | ADAM17 confirm 19
CSc1ncccc1C(=O)N(C)CC(=O)Nc1ccc(Cl)c(C(F)(F)F)c1	none
CC(=O)N1c2ccc(S(=O)(=O)N3CCC(C(=O)N4CCN(c5cc(Cl)ccc5C)CC4)CC3)cc2CC1C (stereo unspecified)	ADAM17 inh 18, ADAM10 inh 23 | ADAM10 confirm inactive | ADAM17 ctr inactive | ADAM10 counter 30 | ADAM17 confirm 17
COc1cc(NC(=O)C2CCCN(S(=O)(=O)c3cc(OC)ccc3OC)C2)cc(OC)c1 (stereo unspecified)	none (no result: MPTP inh, aDG glyco up, V-ATPase pHluor, Hep lipid drop)
COc1ccccc1CCn1cnc(-c2ccc(F)cc2)c1CC(C)C	none (no result: MPTP inh, aDG glyco up, V-ATPase pHluor, Hep lipid drop)
C[C@]12CCC3c4ccc(O)cc4CCC3C1CC/C2=N\N (stereo partly specified)	none (no result: Hep lipid drop)
CC(C)NC(=O)CCn1nnc(-c2cccs2)n1	none (no result: MPTP inh, aDG glyco up, V-ATPase pHluor, Hep lipid drop)
NC(=O)C1=C[C@H](C2CCCCC2)C[C@H](OCc2ccc(CO)cc2)O1	ADAM17 inh 8.9, ADAM10 inh 20.2 | ADAM10 confirm inactive | ADAM17 ctr inactive | ADAM10 counter inactive | ADAM17 confirm inactive
COc1ccc(NCC(=O)N/N=C/c2c(C)nn(Cc3ccccc3)c2Cl)cc1	none
COCCCN1C(=O)[C@H](CC(=O)N2CCN(C(=O)c3ccco3)CC2)[C@]2(C(=O)OC)CCCCC=C12	none (no result: MPTP inh, aDG glyco up, V-ATPase pHluor, Hep lipid drop)
O=C(C1CCCN1S(=O)(=O)c1ccc(F)cc1)N1CCc2ccccc2C1 (stereo unspecified)	none (no result: MPTP inh, aDG glyco up, V-ATPase pHluor, Hep lipid drop)
CC(C)(C)NC(=O)C(c1cccnc1)N(C(=O)c1cccs1)c1ccc(C(C)(C)C)cc1 (stereo unspecified)	none (no result: MPTP inh, aDG glyco up, V-ATPase pHluor, Hep lipid drop)
